Measurements gathered from unrelated publications.
Lines come from different studies, so protocols differ.
PCNA: Proliferating cell nuclear antigen (PCNA, Homo sapiens, UniProt P12004)
ADRB2: Beta-2 adrenergic receptor (ADRB2, Homo sapiens, UniProt P07550)
F10 trypsin-like site: Coagulation factor X, trypsin-like site (F10, Homo sapiens, UniProt P00742)
Ntsr1: Neurotensin receptor type 1 (Ntsr1, Rattus norvegicus, UniProt P20789)
MMP2: 72 kDa type IV collagenase (MMP2, Homo sapiens, UniProt P08253)
CYP1B1: Cytochrome P450 1B1 (CYP1B1, Homo sapiens, UniProt Q16678)

Compound | target | test | conditions | endpoint | value
CC[C@H](C)[C@H](NC(=O)[C@H](CCCCN)NC(=O)[C@H](CO)NC(=O)[C@H](CC(=O)O)NC(=O)[C@H](CCCCN)NC(=O)[C@H](CCCCN)NC(=O)CNC(=O)[C@H](Cc1c[nH]cn1)NC(=O)[C@@H](N)CCC(N)=O)C(=O)N[C@H](C(=O)N[C@@H](CC(=O)O)C(=O)N[C@@H](C)C(=O)N[C@@H](Cc1ccccc1)C(=O)N[C@@H](CCSC)C(=O)N[C@@H](CCCNC(=N)N)C(=O)N[C@@H](CC(C)C)C(=O)N1CCC[C@H]1C(=O)N[C@@H](CCCCN)C(=O)N[C@@H](C)C(=O)O)[C@@H](C)O | PCNA | binding, ITC | pH 7.4 | Kd | 126 µM
NCC(O)c1cc(O)c(O)cc1F (centres unmarked) | ADRB2 | ligand displacement, radioligand | cell membranes | Ki | 1160 µM
FC(F)(F)c1ccc2c(c1)[C@@H]1CNC[C@H]2C1 | Neuronal acetylcholine receptor subunit alpha-7 (CHRNA7, Homo sapiens, UniProt P36544) | cell-free assay |  | Ki | > 0.3 µM
CC(C)(C)[C@H](NC(=O)[C@H](CCONC(=N)N)NC(=O)Cc1ccc(CN)cc1)C(=O)N[C@@H](CCCCN)C(=O)NCc1ccc(C(=N)N)cc1 | F10 trypsin-like site | enzyme activity, inhibitor | pH 8 | Ki | 18 µM
CC[C@H](C)[C@H](NC(=O)[C@H](CCCCN)NC(=O)[C@H](CO)NC(=O)[C@H](CC(=O)O)NC(=O)[C@H](CCCCN)NC(=O)[C@H](CCCCN)NC(=O)CNC(=O)[C@H](Cc1c[nH]cn1)NC(=O)[C@@H](N)CCC(N)=O)C(=O)N[C@H](C(=O)N[C@@H](CC(=O)O)C(=O)N[C@@H](Cc1c[nH]cn1)C(=O)N[C@@H](Cc1ccccc1)C(=O)N[C@@H](C)C(=O)N[C@@H](CCCNC(=N)N)C(=O)N[C@@H](CC(C)C)C(=O)N1CCC[C@H]1C(=O)N[C@@H](CCCCN)C(=O)N[C@@H](C)C(=O)O)[C@@H](C)O | PCNA | binding, ITC | pH 7.4 | Kd | 1.65 µM
CN1[C@@H]2C[C@@H](OC(=O)[C@H](CO)c3ccccc3)C[C@H]1[C@@H]1O[C@@H]12 | Ileal sodium/bile acid cotransporter (SLC10A2, Homo sapiens, UniProt Q12908) | transporter uptake, inhibitor |  | Ki | 6450 µM
COc1cccc(OC)c1-c1cc(C(=O)NC2(C(=O)O)CCCCC2)nn1-c1ccc(F)cc1 | Ntsr1 | calcium signal, antagonist, fluorescence |  | Kb | > 10 µM
CC[C@H](C)[C@H](NC(=O)[C@H](CCCCN)NC(=O)[C@H](CO)NC(=O)[C@H](C)NC(=O)[C@H](CCCCN)NC(=O)[C@H](CCCCN)NC(=O)CNC(=O)[C@H](Cc1c[nH]cn1)NC(=O)[C@@H](N)CCC(N)=O)C(=O)N[C@H](C(=O)N[C@@H](CC(=O)O)C(=O)N[C@@H](Cc1c[nH]cn1)C(=O)N[C@@H](Cc1ccccc1)C(=O)N[C@@H](CCSC)C(=O)N[C@@H](CCCNC(=N)N)C(=O)N[C@@H](CC(C)C)C(=O)N1CCC[C@H]1C(=O)N[C@@H](CCCCN)C(=O)N[C@@H](C)C(=O)O)[C@@H](C)O | PCNA | binding, ITC | pH 7.4 | Kd | 2.45 µM
CCC#CCOc1ccc(S(=O)(=O)CC2CS2)cc1 (racemic) | MMP2 | enzyme activity, inhibitor, fluorescence |  | IC50 | 14 µM
CC(C)(C)[C@H](NC(=O)[C@H](CCCNC(=N)N)NC(=O)Cc1ccc(CN)cc1)C(=O)N[C@@H](CCONC(=N)N)C(=O)NCc1ccc(C(=N)N)cc1 | F10 trypsin-like site | enzyme activity, inhibitor | pH 8 | Ki | 28 µM
NCC(O)c1ccc(O)cc1 (centres unmarked) | ADRB2 | ligand displacement, radioligand | cell membranes | IC50 | 73.7 µM
CC(C)(C)[C@H](NC(=O)[C@H](CCONC(=N)N)NC(=O)Cc1ccc(CN)cc1)C(=O)N[C@@H](CCONC(=N)N)C(=O)NCc1ccc(C(=N)N)cc1 | F10 trypsin-like site | enzyme activity, inhibitor | pH 8 | Ki | 47 µM
NCC(O)c1ccc(O)c(O)c1F (centres unmarked) | ADRB2 | ligand displacement, radioligand | cell membranes | Ki | 16 µM
CC[C@H](C)[C@H](NC(=O)[C@H](CCCCN)NC(=O)[C@H](CO)NC(=O)[C@H](CC(=O)O)NC(=O)[C@H](CCCCN)NC(=O)[C@H](CCCCN)NC(=O)CNC(=O)[C@H](Cc1c[nH]cn1)NC(=O)[C@@H](N)CCC(N)=O)C(=O)N[C@H](C(=O)N[C@@H](CC(=O)O)C(=O)N[C@@H](Cc1c[nH]cn1)C(=O)N[C@@H](Cc1ccccc1)C(=O)N[C@@H](CCSC)C(=O)N[C@@H](C)C(=O)N[C@@H](CC(C)C)C(=O)N1CCC[C@H]1C(=O)N[C@@H](CCCCN)C(=O)N[C@@H](C)C(=O)O)[C@@H](C)O | PCNA | binding, ITC | pH 7.4 | Kd | 4.27 µM
O=C(N[C@H]1COC(=O)[C@@H](NC(=O)c2cccc(O)c2[O-])COC(=O)[C@@H](NC(=O)c2cccc(O)c2[O-])COC1=O)c1cccc(O)c1[O-].[Fe+3] | Neutrophil gelatinase-associated lipocalin (LCN2, Homo sapiens, UniProt P80188, C107S) | binding, fluorescence | pH 7.4 | Kd | 0.00041 µM
CC(C)=CCc1c(O)cc2c(c1O)C(=O)C[C@@H](c1ccc(O)cc1)O2 | CYP1B1 | enzyme activity, inhibitor, fluorescence | 15 min, pH 7.4 | Ki | 0.23 µM
CC(C)C[C@H](NC(=O)[C@H](CCC(N)=O)NC(=O)[C@H](CC(C)C)NC(=O)[C@H](CO)NC(=O)[C@H](CO)NC(=O)[C@@H]1CCCN1C(=O)[C@H](Cc1c[nH]c2ccccc12)NC(=O)[C@H](CCC(N)=O)NC(=O)[C@H](Cc1c[nH]c2ccccc12)NC(=O)[C@H](Cc1c[nH]c2ccccc12)NC(=O)[C@@H](N)Cc1c[nH]cn1)C(=O)N[C@@H](CCCNC(=N)N)C(=O)NCC(=O)NCC(=O)NCC(=O)N[C@@H](CO)C(=O)O | MMP2 | enzyme activity, inhibitor, fluorescence |  | IC50 | 0.078 µM
CCOC(=O)C(CC)(CCCSCCOCCOCCOCCOCCNC(=O)OC(C)(C)C)NC(=O)c1ccc(C2CC2)c(Cc2ccc(F)cc2)n1 (centres unmarked) | Cannabinoid receptor 2 (CNR2, Homo sapiens, UniProt P34972) | cAMP, agonist |  | EC50 | 0.013 µM
COc1ccc(-c2cc(C(=O)N[C@H](C(=O)O)C3CCCCC3)nn2-c2ccnc3cc(Cl)ccc23)c(OC)c1 | Ntsr1 | calcium signal, antagonist, fluorescence |  | Kb | > 10 µM
C[C@H](N)Cn1ncc2ccc3c(c21)CCCO3 | ADRB2 | ligand displacement, radioligand |  | IC50 | 0.48 µM
CC[C@H](C)[C@H](NC(=O)[C@H](CCCCNC(C)=O)NC(=O)[C@H](CO)NC(=O)[C@H](CC(=O)O)NC(=O)[C@H](CCCCN)NC(=O)[C@H](CCCCN)NC(=O)CNC(=O)[C@H](Cc1c[nH]cn1)NC(=O)[C@@H](N)CCC(N)=O)C(=O)N[C@H](C(=O)N[C@@H](CC(=O)O)C(=O)N[C@@H](Cc1c[nH]cn1)C(=O)N[C@@H](Cc1ccccc1)C(=O)N[C@@H](CCSC)C(=O)N[C@@H](CCCNC(=N)N)C(=O)N[C@@H](CC(C)C)C(=O)N1CCC[C@H]1C(=O)N[C@@H](CCCCN)C(=O)N[C@@H](C)C(=O)O)[C@@H](C)O | PCNA | binding, ITC | pH 7.4 | Kd | 6.14 µM
CC(=O)N[C@@H](C)C(=O)N1CCC[C@H]1C(=O)N[C@@H](CC(C)C)C(=O)N[C@H](C(=O)N[C@@H](CCCNC(=N)N)C(=O)NCC(=O)N[C@@H](CO)C(=O)N[C@@H](CS)C(=O)N[C@@H](CCCNC(=N)N)C(=O)N[C@@H](CCCCN)C(=O)N[C@@H](CCCNC(=N)N)C(=O)N[C@@H](CC(N)=O)C(=O)N[C@@H](CCCNC(=N)N)C(=O)N[C@@H](CO)C(=O)N1CCC[C@H]1C(=O)N[C@@H](CCC(=O)O)C(=O)N[C@@H](CCCNC(=N)N)C(N)=O)[C@@H](C)O | WD repeat-containing protein 5 (WDR5, Homo sapiens, UniProt P61964) | binding, ITC | pH 7 | Kd | 14.6 µM
COc1ccccc1-c1cc(C(=O)NC2(C(=O)O)CCCCC2)nn1-c1ccc(F)cc1 | Ntsr1 | calcium signal, antagonist, fluorescence |  | Kb | > 10 µM
O=C1C2(Cl)C3(Cl)C4(Cl)C(Cl)(Cl)C5(Cl)C3(Cl)C1(Cl)C5(Cl)C24Cl (centres unmarked) | Histone-lysine N-methyltransferase SETD7 (SETD7, Homo sapiens, UniProt Q8WTS6) | enzyme activity, inhibitor |  | IC50 | > 333 µM
CC[C@H](C)[C@H](NC(=O)[C@H](CCCCN)NC(=O)[C@H](CO)NC(=O)[C@H](CC(=O)O)NC(=O)[C@H](CCCCN)NC(=O)[C@H](CCCCN)NC(=O)CNC(=O)[C@H](Cc1c[nH]cn1)NC(=O)[C@@H](N)CCC(N)=O)C(=O)N[C@H](C(=O)N[C@@H](CC(=O)O)C(=O)N[C@@H](Cc1c[nH]cn1)C(=O)N[C@@H](Cc1ccccc1)C(=O)N[C@@H](CCSC)C(=O)N[C@@H](CCCNC(=N)N)C(=O)N[C@@H](CC(C)C)C(=O)N1CCC[C@H]1C(=O)N[C@@H](CCCCN)C(=O)N[C@@H](C)C(=O)O)[C@@H](C)O | PCNA | binding, ITC | pH 7.4 | Kd | 3.28 µM
c1ccc2c(c1)-c1cccc3cccc-2c13 | CYP1B1 | binding, absorbance | pH 7.4 | Kd | 1.6 µM
